Experimental findings from PMC9070076 (RSC Advances, 2019) are described below.

For data set [1], the system named is isoprenaline-induced myocardial infarction (MI) in mice. Type of data set: in vivo, Kunming mice. As to conditions: 30 mg kg^-1 i.v. for 7 days, seventh day. The gist of the method: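 Kunming mice (about 8 weeks, 20–30 g) were randomised into groups of n = 8 and given test compound i.v. for 7 days in 0.5% NaHCO₃:propylene glycol:saline (17:2:81). Isoprenaline chloride 5 mg kg⁻¹ i.p. was given days 4–5 to all groups except control. Lead II ECG ST elevation was recorded under pentobarbital. Day-7 orbital serum was taken for CK, and left-ventricle H&E sections were read at 200×. Single-tailed t test.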

Data set [2] can be described thus: Multicomponent pharmacokinetics in rat plasma after single i.v. EBI. The data set is classed as in vivo, Sprague-Dawley rats. As to conditions: Sprague-Dawley, iv, n = 6.
[3] abbreviates: 0.72 mL kg^-1, AUC0–t, Low dosage: 0.72 mL kg^-1 of 10 times concentrated EBI.
Setting [4] is: 0.72 mL kg^-1, Cl, Low dosage: 0.72 mL kg^-1 of 10 times concentrated EBI.
Setting [5] is: 0.72 mL kg^-1, MRT0–t, Low dosage: 0.72 mL kg^-1 of 10 times concentrated EBI.
Where [6] appears, read: 0.72 mL kg^-1, Vd, Low dosage: 0.72 mL kg^-1 of 10 times concentrated EBI.
The mark [7] stands for this setting: 0.72 mL kg^-1, t 1/2, Low dosage: 0.72 mL kg^-1 of 10 times concentrated EBI.
Setting [8] is: 3.6 mL kg^-1, AUC0–t, High dosage: 3.6 mL kg^-1 of 10 times concentrated EBI.
Setting [9] is: 3.6 mL kg^-1, Cl, High dosage: 3.6 mL kg^-1 of 10 times concentrated EBI.
[10] abbreviates: 3.6 mL kg^-1, MRT0–t, High dosage: 3.6 mL kg^-1 of 10 times concentrated EBI.
[11] abbreviates: 3.6 mL kg^-1, Vd, High dosage: 3.6 mL kg^-1 of 10 times concentrated EBI.
The mark [12] stands for this setting: 3.6 mL kg^-1, t 1/2, High dosage: 3.6 mL kg^-1 of 10 times concentrated EBI.

Consider `O=C(O)[C@H]1O[C@@H](Oc2cc3oc(-c4ccc(O)cc4)cc(=O)c3c(O)c2O)[C@H](O)[C@@H](O)[C@@H]1O` [Scutellarin, scutellarin], for which the “ST segment elevation (ECG)” value in data set [1] (P < 0.05 vs. model group) is “seldom occurred”. The “serum creatine kinase (CK) activity” value in data set [1] (P < 0.05 vs. model group) was “significantly decreased”. Also, in data set [1] (left ventricle sections), the “heart histopathology (H&E staining)” value was “mild edema, inflammatory infiltration and loss of striations in heart tissue”. The AUC(0-t) was found to be 1510 ± 574 ng·h/mL in data set [2] (setting [3]) and 6860 ± 989 ng·h/mL in data set [2] (setting [8]). The values for the clearance in data set [2] (setting [4]) and in data set [2] (setting [9]) were 8.5 mL/min and 7.5 mL/min, respectively. Further, the MRT last in data set [2] (setting [5]) stood at 23.4 ± 5.4 min; in data set [2] (setting [10]) it was 27 ± 6 min. The volume of distribution (Vd) came to 0.9 ± 0.54 L in data set [2] (setting [6]) and 1.63 ± 0.65 L in data set [2] (setting [11]). Also, the half-life in data set [2] (setting [7]) was 74.4 ± 38.4 min; in data set [2] (setting [12]), 151 ± 57 min.

For `O=C(O)/C=C/c1ccc(O)c(O)c1` [Caffeic acid, caffeic acid], the results for the AUC(0-t) in data set [2] (setting [3]) and in data set [2] (setting [8]) were 75.2 ± 43.8 ng·h/mL and 393 ± 145 ng·h/mL, respectively. Also, the values for the clearance in data set [2] (setting [4]) and in data set [2] (setting [9]) were 8 mL/min and 6.83 mL/min, respectively. For the same compound, the MRT last in data set [2] (setting [5]) was 8.4 ± 2.4 min; in data set [2] (setting [10]), 12 ± 4.2 min. Besides, the Vd in data set [2] (setting [6]) turned out to be 0.16 ± 0.07 L; in data set [2] (setting [11]), 0.13 ± 0.06 L. In addition, the half-life is 13.8 ± 1.8 min in data set [2] (setting [7]) and 13.2 ± 4.2 min in data set [2] (setting [12]).

The AUC(0-t) is exposure summed from dosing to a finite time, without extrapolation to infinity. High values mean high exposure, low ones low exposure. In general, clearance refers to a measure of how efficiently the substance is removed, as volume per time. One may read the MRT last as the average time that molecules of a dose stay in the body. A word on the Vd: it is a proportionality between amount in the body and measured concentration, not a real space. Low values mean little distribution into tissue, high ones wide distribution into tissue. The term half-life denotes the time needed for the level to fall by half in the phase considered. A high value points to slow decline.
